# Experimental data published in PubChem BioAssay.
# The source made the active and inactive calls.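 Rule for the calls, unless noted: active = potentiation averaged over duplicate wells exceeding buffer-only control mean by more than 3 SD; inactive = the rest.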
# Target: Potassium voltage-gated channel subfamily KQT member 1 (Homo sapiens) (UniProt P51787)
# Test: KCNQ1 potassium channel potentiators, confirmation, FluxOR thallium flux, CHO cells, duplicates (AID 493007);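 for outcome: cells depolarized by a potassium plus thallium sulfate stimulus after compound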
# Conditions: KCNQ1 cell line, FluxOR thallium flux fluorescence, at 10 µM; hits give high values, % of reference activator effect, buffer zero
# Outline: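 System: KCNQ1-expressing CHO cell line; technique: kinetic thallium influx fluorescence with FluxOR dye, 10 s baseline, 110 s post-stimulus; timing: dye 90 min then compound 20 min, both at room temperature; controls: buffer-only wells as 0% and R-L3 activator as 100%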
# Chain of Potassium voltage-gated channel subfamily KQT member 1 (Homo sapiens) (P51787 whole entry, looked up): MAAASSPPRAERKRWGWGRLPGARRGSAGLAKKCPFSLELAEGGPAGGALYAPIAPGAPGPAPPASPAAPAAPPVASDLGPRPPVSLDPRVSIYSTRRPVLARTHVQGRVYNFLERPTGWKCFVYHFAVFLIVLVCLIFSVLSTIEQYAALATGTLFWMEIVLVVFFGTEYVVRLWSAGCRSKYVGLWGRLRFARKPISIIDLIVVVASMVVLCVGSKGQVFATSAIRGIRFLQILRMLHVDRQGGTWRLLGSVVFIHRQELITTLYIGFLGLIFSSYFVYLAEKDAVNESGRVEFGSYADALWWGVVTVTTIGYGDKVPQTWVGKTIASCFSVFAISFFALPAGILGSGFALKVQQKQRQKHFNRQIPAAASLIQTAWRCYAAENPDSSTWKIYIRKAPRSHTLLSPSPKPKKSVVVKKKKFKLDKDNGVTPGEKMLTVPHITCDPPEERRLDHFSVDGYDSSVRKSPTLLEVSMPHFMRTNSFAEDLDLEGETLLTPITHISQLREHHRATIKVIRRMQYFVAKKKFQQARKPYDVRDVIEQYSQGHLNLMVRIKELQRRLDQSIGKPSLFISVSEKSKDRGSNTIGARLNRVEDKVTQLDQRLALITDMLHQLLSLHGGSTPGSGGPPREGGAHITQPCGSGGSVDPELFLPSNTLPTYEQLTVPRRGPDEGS
SMILES,potentiation,outcome
Cc1cc(NC(=O)CSc2nc(C3CC3)nc3sc(C)c(C)c23)no1,38% (active),
CC(=O)Nc1c2c(nn1-c1ccc(C)cc1)CS(=O)(=O)C2,,inactive
CCCNC(=O)C(=O)N/N=C/c1cccs1,24.5% (active),
O=c1c(O)c(-c2ccc3c(c2)OCO3)oc2ccccc12,41.5% (active),
Cc1ccc(C(=O)CC(=O)c2cccc(F)c2)c(O)c1,35% (active),
CN1C(=O)C2(Oc3ccccc3C3CC(c4ccccc4)=NN32)c2ccccc21 (stereo not given),,inactive
Cc1nnc(SCC(=O)N(Cc2ccccc2)C(C)C)n1-c1ccccc1,,inactive
O=C(NC(=S)N1CCc2ccccc21)c1ccccc1Br,208% (active),
Cc1[nH]c(-c2ccccn2)nc(=S)c1Cl,106% (active),
O=C1NN(c2ccccc2)C(=O)/C1=C\c1cccc(OC(=O)c2cccs2)c1,61.5% (active),
CC(C)C1=NN(C(=O)c2ccccc2)C(O)(C(C)(C)C)C1 (stereo not given),,inactive
Cc1ccc(-n2ncc3c(SCC(=O)NNC(=O)c4ccco4)ncnc32)cc1,,inactive
COC(=O)[C@@H]1CCCN1C(=O)CCc1nnc(CCC2CCCCC2)o1,,inactive
CCOc1ccc(C(=O)C(CCC(CN(C)C)C(=O)c2ccc(OCC)cc2)CN(C)C)cc1 (stereo not given),34.5% (active),
O=C(Nc1nccs1)c1ccc(-c2ccc(F)c(Cl)c2)o1,,inactive
O=[N+]([O-])c1cc(CN2CCCC2)ccc1Sc1ccc(Cl)cc1,,inactive
Nc1nc(COc2ccccc2C=O)nc(Nc2ccccc2)n1,,inactive
O=c1c2ccccc2nc(-c2cccc(Cl)c2)n1O,100% (active),
COc1ccc(C(=O)NNC(=O)C(=O)NC2CCCCC2)cc1,22% (active),
O=C(NN=C1CCCCCC1)c1cc(-c2ccccc2)nc2ccccc12,,inactive

SMILES,potentiation,outcome
Cc1ccc(C(=O)NCCC(=O)NCc2cc(=O)n(C)c(=O)n2C)cc1,,inactive
CC(C)c1nc2n[nH]c(N)c2c2c1CSC(C)(C)C2,31.5% (active),
COCCN(C(=O)COC(=O)/C=C/c1cccs1)c1c(N)n(Cc2ccccc2)c(=O)[nH]c1=O,,inactive
N#C/C(=C\c1ccc(-c2ccccc2Cl)o1)C(=O)Nc1nc2ccccc2s1,,inactive
CSC(=S)N/N=C/c1ccc(N(C)C)cc1,,inactive
Cc1ccc(C(=O)COC(=O)COc2ccccc2C)cc1,,inactive
O=c1c2cc(Cl)ccc2nc(-c2ccccc2)n1O,82.5% (active),
OC(c1ccccc1)c1cccnc1 (stereo not given),22% (active),
CCCn1c(=S)[nH]c2sc3c(c2c1=O)CCCC3,158% (active),
Fc1ccccc1/C=N/NC(=S)Nc1ccc(Cl)cc1Cl,66.5% (active),
CCCCOC(=O)c1cc(C)nc2ccc(Br)cc12,172% (active),
COC(=O)C1SCC2C(=O)N(Cc3ccc(F)cc3)CC(=O)N21 (stereo not given),46.5% (active),
CCCOc1ccc(CN(CCC#N)C(=S)NC(=O)c2ccccc2)cc1,134% (active),
CCN(C(=O)COC(=O)c1ccccc1Nc1cccc(C)c1C)C1CCS(=O)(=O)C1 (stereo not given),,inactive
COc1ccc(N2CCN(C(=O)COC(=O)/C=C/c3ccc(OC(F)F)cc3)CC2)cc1,64.5% (active),
Clc1ccc(C(c2ccccc2)N2CCNCC2)cc1 (stereo not given),,inactive
CCOC(=O)CSc1nc2ccccc2c(=O)n1-c1ccc(C)cn1,,inactive
Cc1cc(C)c(NC(=O)CN2C(=O)NC3(CCCc4ccccc43)C2=O)c(Cl)c1 (stereo not given),,inactive
O=C(c1ccccc1[N+](=O)[O-])N1CCN(c2ccc(N3CCOCC3)nn2)CC1,,inactive
COc1ccc(-c2csc(N(CCCN(C)C)C(=O)c3ccccc3Cl)n2)cc1,,inactive

# Target: Potassium voltage-gated channel subfamily KQT member 2 (Rattus norvegicus) (UniProt O88943)
# Sequence (O88943 whole entry, looked up): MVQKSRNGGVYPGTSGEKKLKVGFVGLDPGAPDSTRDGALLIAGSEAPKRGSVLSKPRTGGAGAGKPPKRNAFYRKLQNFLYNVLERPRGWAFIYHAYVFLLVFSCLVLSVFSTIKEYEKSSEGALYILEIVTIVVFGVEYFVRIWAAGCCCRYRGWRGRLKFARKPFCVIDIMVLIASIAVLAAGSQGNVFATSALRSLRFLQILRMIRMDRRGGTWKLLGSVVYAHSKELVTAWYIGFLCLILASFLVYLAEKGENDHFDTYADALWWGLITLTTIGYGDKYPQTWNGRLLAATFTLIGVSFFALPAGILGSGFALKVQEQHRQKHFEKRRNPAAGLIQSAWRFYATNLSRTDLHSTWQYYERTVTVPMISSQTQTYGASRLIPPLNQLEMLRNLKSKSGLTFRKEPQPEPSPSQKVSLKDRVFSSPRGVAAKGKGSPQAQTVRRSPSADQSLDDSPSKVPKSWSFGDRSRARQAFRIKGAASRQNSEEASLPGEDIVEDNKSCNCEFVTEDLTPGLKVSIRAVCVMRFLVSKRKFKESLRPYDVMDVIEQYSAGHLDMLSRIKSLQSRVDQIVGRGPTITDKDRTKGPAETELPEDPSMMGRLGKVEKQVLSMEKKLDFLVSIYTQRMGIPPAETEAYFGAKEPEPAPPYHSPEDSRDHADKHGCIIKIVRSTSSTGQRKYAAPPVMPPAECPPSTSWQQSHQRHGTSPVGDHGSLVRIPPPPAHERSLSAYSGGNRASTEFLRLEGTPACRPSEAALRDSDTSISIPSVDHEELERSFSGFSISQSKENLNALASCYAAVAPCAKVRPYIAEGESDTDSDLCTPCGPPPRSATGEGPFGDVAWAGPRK
# Test: rat KCNQ2 channel potentiation, selectivity assay for KCNQ1 potentiator project, KCNQ2-CHO-K1 cells (AID 493009;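 active = mean duplicate potentiation above the buffer control mean plus 5 SD of buffer wells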;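 note: assay conditions were tuned for KCNQ1 rather than KCNQ2 modulators; signal is max minus min fluorescence divided by baseline after thallium stimulus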)
# Conditions: FluxOR thallium flux fluorescence, at 10 µM; hits give high values, scaled: buffer 0, activator control 100
SMILES,potentiation,outcome
Cc1cc(NC(=O)CSc2nc(C3CC3)nc3sc(C)c(C)c23)no1,172% (active),
CC(=O)Nc1c2c(nn1-c1ccc(C)cc1)CS(=O)(=O)C2,,inactive
CCCNC(=O)C(=O)N/N=C/c1cccs1,,inactive
O=c1c(O)c(-c2ccc3c(c2)OCO3)oc2ccccc12,162% (active),
Cc1ccc(C(=O)CC(=O)c2cccc(F)c2)c(O)c1,150% (active),
CN1C(=O)C2(Oc3ccccc3C3CC(c4ccccc4)=NN32)c2ccccc21 (stereo not given),,inactive
Cc1nnc(SCC(=O)N(Cc2ccccc2)C(C)C)n1-c1ccccc1,,inactive
O=C(NC(=S)N1CCc2ccccc21)c1ccccc1Br,490% (active),
Cc1[nH]c(-c2ccccn2)nc(=S)c1Cl,262% (active),
O=C1NN(c2ccccc2)C(=O)/C1=C\c1cccc(OC(=O)c2cccs2)c1,202% (active),
CC(C)C1=NN(C(=O)c2ccccc2)C(O)(C(C)(C)C)C1 (stereo not given),,inactive
Cc1ccc(-n2ncc3c(SCC(=O)NNC(=O)c4ccco4)ncnc32)cc1,,inactive
COC(=O)[C@@H]1CCCN1C(=O)CCc1nnc(CCC2CCCCC2)o1,,inactive
CCOc1ccc(C(=O)C(CCC(CN(C)C)C(=O)c2ccc(OCC)cc2)CN(C)C)cc1 (stereo not given),152% (active),
O=C(Nc1nccs1)c1ccc(-c2ccc(F)c(Cl)c2)o1,,inactive
O=[N+]([O-])c1cc(CN2CCCC2)ccc1Sc1ccc(Cl)cc1,,inactive
Nc1nc(COc2ccccc2C=O)nc(Nc2ccccc2)n1,,inactive
O=c1c2ccccc2nc(-c2cccc(Cl)c2)n1O,327% (active),
COc1ccc(C(=O)NNC(=O)C(=O)NC2CCCCC2)cc1,168% (active),
O=C(NN=C1CCCCCC1)c1cc(-c2ccccc2)nc2ccccc12,,inactive

SMILES,potentiation,outcome
Cc1ccc(C(=O)NCCC(=O)NCc2cc(=O)n(C)c(=O)n2C)cc1,,inactive
CC(C)c1nc2n[nH]c(N)c2c2c1CSC(C)(C)C2,,inactive
COCCN(C(=O)COC(=O)/C=C/c1cccs1)c1c(N)n(Cc2ccccc2)c(=O)[nH]c1=O,,inactive
N#C/C(=C\c1ccc(-c2ccccc2Cl)o1)C(=O)Nc1nc2ccccc2s1,,inactive
CSC(=S)N/N=C/c1ccc(N(C)C)cc1,,inactive
Cc1ccc(C(=O)COC(=O)COc2ccccc2C)cc1,,inactive
O=c1c2cc(Cl)ccc2nc(-c2ccccc2)n1O,269% (active),
OC(c1ccccc1)c1cccnc1 (stereo not given),155% (active),
CCCn1c(=S)[nH]c2sc3c(c2c1=O)CCCC3,434% (active),
Fc1ccccc1/C=N/NC(=S)Nc1ccc(Cl)cc1Cl,,inactive
CCCCOC(=O)c1cc(C)nc2ccc(Br)cc12,320% (active),
COC(=O)C1SCC2C(=O)N(Cc3ccc(F)cc3)CC(=O)N21 (stereo not given),178% (active),
CCCOc1ccc(CN(CCC#N)C(=S)NC(=O)c2ccccc2)cc1,303% (active),
CCN(C(=O)COC(=O)c1ccccc1Nc1cccc(C)c1C)C1CCS(=O)(=O)C1 (stereo not given),,inactive
COc1ccc(N2CCN(C(=O)COC(=O)/C=C/c3ccc(OC(F)F)cc3)CC2)cc1,228% (active),
Clc1ccc(C(c2ccccc2)N2CCNCC2)cc1 (stereo not given),,inactive
CCOC(=O)CSc1nc2ccccc2c(=O)n1-c1ccc(C)cn1,,inactive
Cc1cc(C)c(NC(=O)CN2C(=O)NC3(CCCc4ccccc43)C2=O)c(Cl)c1 (stereo not given),,inactive
O=C(c1ccccc1[N+](=O)[O-])N1CCN(c2ccc(N3CCOCC3)nn2)CC1,,inactive
COc1ccc(-c2csc(N(CCCN(C)C)C(=O)c3ccccc3Cl)n2)cc1,,inactive
